Our source for the Ki values is BindingDB's records for doi:10.1016/j.ejmech.2018.08.004 (The University of Queensland, 2018).

Assay [1] addresses T1, Tartrate-resistant acid phosphatase type 5 (Sus scrofa, UniProt P09889).
T1 sequence (P09889 whole entry): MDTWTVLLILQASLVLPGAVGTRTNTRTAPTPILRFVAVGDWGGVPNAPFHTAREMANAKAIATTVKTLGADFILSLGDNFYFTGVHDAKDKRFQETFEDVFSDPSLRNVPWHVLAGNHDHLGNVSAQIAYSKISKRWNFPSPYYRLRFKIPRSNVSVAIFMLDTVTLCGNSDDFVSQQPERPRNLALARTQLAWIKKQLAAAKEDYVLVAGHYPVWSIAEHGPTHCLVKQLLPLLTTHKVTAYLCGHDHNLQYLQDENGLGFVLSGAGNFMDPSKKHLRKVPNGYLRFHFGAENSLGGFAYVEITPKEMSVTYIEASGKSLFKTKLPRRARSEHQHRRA
Nature of the assay: Competitive inhibition of pig purple acid phosphatase Fe(3)Fe(2) state assessed as enzyme-inhibitor complex using pNPP as substrate by UV/Vis spectrophotometric method. The method in brief: (§1)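 Pig PAP was from sow uterine fluid and pre-reduced to Fe(III)Fe(II) with 0.77 mM β-mercaptoethanol (10 min, 37 °C); rkbPAP was purified from red kidney beans. Assays ran at 25 °C, pH 4.9 (0.1 M acetate, 25% DMSO) with 12 nM enzyme, pNPP 1–12.5 mM and inhibitor 50–300 μM. p-Nitrophenol was read at 405 nm. Kic and Kiuc came from non-linear fit to the general inhibition equation.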

Assay [2] deals with T2, Fe(3+)-Zn(2+) purple acid phosphatase (Phaseolus vulgaris, UniProt P80366).
T2 sequence (P80366 whole entry): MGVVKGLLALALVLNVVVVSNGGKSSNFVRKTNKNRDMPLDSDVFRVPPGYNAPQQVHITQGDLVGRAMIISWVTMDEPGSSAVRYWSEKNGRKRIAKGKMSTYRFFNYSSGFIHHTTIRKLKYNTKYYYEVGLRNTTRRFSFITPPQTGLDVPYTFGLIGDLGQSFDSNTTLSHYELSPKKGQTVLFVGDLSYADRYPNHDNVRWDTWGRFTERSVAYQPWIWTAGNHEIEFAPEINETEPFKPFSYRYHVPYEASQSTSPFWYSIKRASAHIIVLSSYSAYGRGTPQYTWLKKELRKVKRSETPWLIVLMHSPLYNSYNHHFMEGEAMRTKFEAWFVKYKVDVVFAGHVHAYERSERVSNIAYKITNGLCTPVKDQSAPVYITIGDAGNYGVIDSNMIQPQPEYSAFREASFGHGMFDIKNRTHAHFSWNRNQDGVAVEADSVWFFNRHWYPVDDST
Put plainly: Competitive inhibition of red kidney bean purple acid phosphatase Fe(3)Fe(2) state assessed as enzyme-inhibitor complex using pNPP as substrate by UV/Vis spectrophotometric method. The method in brief: as §1

As for `O=C(O)c1csc(-c2ccc(Cl)cc2)n1`, the Ki – broadly, the dissociation constant of the complex between target and ligand, obtained from inhibition or displacement – in assay [1] was 49 µM; in assay [2], 530 µM.

`Cc1ccc(-c2nc(C(=O)O)cs2)cc1`: the Ki amounted to 42 µM in assay [1] and 340 µM in assay [2].

As to `COc1ccc(-c2nc(C(=O)O)cs2)cc1`, the figures for the inhibition constant Ki in assay [1] and in assay [2] were 120 µM and 400 µM, respectively.

For the molecule `O=C(O)c1csc(-c2ccccc2)n1`, the inhibitory constant (Ki) in assay [1] was found to be 190 µM.

On to `O=C(O)c1csc(-c2cccc3ccccc23)n1`, for which the results for the inhibitory constant (Ki) in assay [1] and in assay [2] were 33 µM and 185 µM, respectively.

Take `O=C(O)c1csc(-c2ccccc2Cl)n1`: the inhibition constant Ki came out at 630 µM in assay [1] and 920 µM in assay [2].
